Experimental data taken from publication PMC4284021 (The Journal of Pharmacy and Pharmacology, 2014).
“And” between values parts separate entries of the source, which are not always exact repeats. Identical values can stand only once. Marks after values point to notes of the source that are not given here.

Experiments:
[1] = test system: HDL-C, LDL-C, total cholesterol, triglycerides; assay: Lipid analyses; type: in vivo, human; details: for HDL-C: Mean % change from baseline (90% CI) / HDL-C: Mean % change vs placebo (90 % CI) / LDL-C: Mean % change from baseline (90% CI) / LDL-C: Mean % change vs placebo (90 % CI) / Total cholesterol: Mean % change from baseline (90% CI) / Total cholesterol: Mean % change vs placebo (90 % CI) / Triglycerides: Mean % change from baseline (90% CI) / Triglycerides: Mean % change vs placebo (90 % CI): day 14
In short: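 Placebo-controlled once-daily oral capsules (10–600 mg) with a low-fat meal for 14–15 days. Total cholesterol and triglycerides were measured by enzymatic methods. HDL-C was measured after dextran sulfate precipitation and centrifugation of LDL/VLDL. LDL-C was measured by a direct assay. Change from baseline was taken to Day 14 and to 2 weeks after the last dose. Emax models (Hill coefficient 1, baseline covariate) were used for HDL-C/LDL-C; linear models for total cholesterol and triglycerides.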

[2] = test system: healthy subjects; assay: 24-h ambulatory blood pressure monitoring; type: in vivo, human; details: for effect on 24-h ambulatory systolic or diastolic blood pressure: 600 mg compared with placebo
In short: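 Double-blind crossover cohort (n = 15): placebo or 600 mg/day oral test compound for 14 days, then the other treatment after a 21-day washout. Subjects wore the ambulatory monitor about 12 h before Day 1 baseline. On Day 14, dosing came about 1 h after monitoring began. Readings every 20 min by day, every 30 min at night. The first hour was excluded. Value is mean SBP/DBP over the 24 h after dosing.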

[3] = test system: healthy volunteers; details: doses of up to 1200 mg for 10 days; cited from earlier work
[4] = 600 mg, 24-h ABPM, Day 1 (baseline), mean (90% CI)
[5] = 600 mg/day for 14 days, 24-h ABPM
[6] = 600 mg/day for 14 days, 24-h ABPM, (90% CI)
[7] = 600 mg/day, 24-h ABPM, Day 14, mean (90% CI)

Compound: Cc1cc(C)c2c(c1)[C@@H](N(Cc1cc(C(F)(F)F)cc(C(F)(F)F)c1)c1nnn(C)n1)CCCN2C[C@H]1CC[C@H](C(=O)O)CC1 [evacetrapib]
- HDL-C: Mean % change from baseline (90% CI) ([1]; 10 mg/day): 11.69 (4.39, 18.99) %
- HDL-C: Mean % change vs placebo (90 % CI) ([1]; 10 mg/day): 18.02 (9.76, 26.28) ^*** %
- LDL-C: Mean % change from baseline (90% CI) ([1]; 10 mg/day): −11.94 (−18.31, −5.57) %
- LDL-C: Mean % change vs placebo (90 % CI) ([1]; 10 mg/day): −13.59 (−21.83, −5.35) ^** %
- Total cholesterol: Mean % change from baseline (90% CI) ([1]; 10 mg/day): −4.92 (−15.93, 6.10) %
- Total cholesterol: Mean % change vs placebo (90 % CI) ([1]; 10 mg/day): −4.26 (−17.58, 9.06) %
- Triglycerides: Mean % change from baseline (90% CI) ([1]; 10 mg/day): −12.92 (−26.89, 1.06) %
- Triglycerides: Mean % change vs placebo (90 % CI) ([1]; 10 mg/day): 5.51 (−11.39, 22.40) %
- HDL-C: Mean % change from baseline (90% CI) ([1]; 100 mg/day): 59.28 (51.54, 67.02) %
- HDL-C: Mean % change vs placebo (90 % CI) ([1]; 100 mg/day): 65.61 (53.34, 77.88) ^*** %
- LDL-C: Mean % change from baseline (90% CI) ([1]; 100 mg/day): −24.47 (−27.68, −21.26) %
- LDL-C: Mean % change vs placebo (90 % CI) ([1]; 100 mg/day): −26.13 (−32.39, −19.86) ^*** %
- Total cholesterol: Mean % change from baseline (90% CI) ([1]; 100 mg/day): 6.83 (−4.18, 17.85) %
- Total cholesterol: Mean % change vs placebo (90 % CI) ([1]; 100 mg/day): 7.49 (−5.83, 20.81) %
- Triglycerides: Mean % change from baseline (90% CI) ([1]; 100 mg/day): −3.75 (−17.73, 10.23) %
- Triglycerides: Mean % change vs placebo (90 % CI) ([1]; 100 mg/day): 14.67 (−2.22, 31.57) %
- HDL-C: Mean % change from baseline (90% CI) ([1]; 300 mg/day): 75.22 (68.87, 81.58) %
- HDL-C: Mean % change vs placebo (90 % CI) ([1]; 300 mg/day): 81.56 (70.90, 92.22) ^*** %
- LDL-C: Mean % change from baseline (90% CI) ([1]; 300 mg/day): −26.39 (−29.92, −22.85) %
- LDL-C: Mean % change vs placebo (90 % CI) ([1]; 300 mg/day): −28.04 (−34.18, −21.90) ^*** %
- Total cholesterol: Mean % change from baseline (90% CI) ([1]; 300 mg/day): 15.60 (3.53, 27.67) %
- Total cholesterol: Mean % change vs placebo (90 % CI) ([1]; 300 mg/day): 16.25 (2.05, 30.46) %
- Triglycerides: Mean % change from baseline (90% CI) ([1]; 300 mg/day): −2.10 (−17.41, 13.21) %
- Triglycerides: Mean % change vs placebo (90 % CI) ([1]; 300 mg/day): 16.32 (−1.69, 34.34) %
- decrease in LDL-C ([1]; 600 mg, Day 14, relative to placebo): 29%
- HDL-C: Mean % change from baseline (90% CI) ([1]; 600 mg/day): 80.50 (73.05, 87.95) %
- HDL-C: Mean % change vs placebo (90 % CI) ([1]; 600 mg/day): 87% and 86.83 (75.96, 97.71) ^*** %
- LDL-C: Mean % change from baseline (90% CI) ([1]; 600 mg/day): −26.91 (−30.71, −23.11) %
- LDL-C: Mean % change vs placebo (90 % CI) ([1]; 600 mg/day): −28.56 (−34.76, −22.37) ^*** %
- Total cholesterol: Mean % change from baseline (90% CI) ([1]; 600 mg/day): 15.48 (7.85, 23.11) %
- Total cholesterol: Mean % change vs placebo (90 % CI) ([1]; 600 mg/day): 16.13 (5.44, 26.82) ^* %
- Triglycerides: Mean % change from baseline (90% CI) ([1]; 600 mg/day): −22.08 (−31.76, −12.40) %
- Triglycerides: Mean % change vs placebo (90 % CI) ([1]; 600 mg/day): −3.66 (−17.22, 9.91) %
- changes in triglycerides ([1]; 10–600 mg, Day 14): no statistically significant changes
- HDL-C change (SD) from baseline to 2 weeks after the last dose ([1]; 600-mg dose group): 7.3%
- LDL-C change (SD) from baseline to 2 weeks after the last dose ([1]; 600-mg dose group): −2.6%
- HDL-C and LDL-C after 2-week washout ([1]; all dose groups): returned to levels at or near baseline
- effect on 24-h ambulatory systolic or diastolic blood pressure [2]: No significant differences
- effect on 24-h ambulatory systolic or diastolic blood pressure ([2]; listed as Evacetrapib): did not produce any significant effect
- correlation between exposure and blood pressure (Spearman's rank correlation coefficient) ([2]; 600 mg crossover cohort, P = 0.964): 0.00954
- Diastolic blood pressure, Day 1 mean [2, 4]: 68.27 (64.82, 71.72) mmHg
- Systolic blood pressure, Day 1 mean [2, 4]: 112.16 (109.12, 115.19) mmHg
- Diastolic blood pressure, Difference (comparison with placebo) [2, 5]: −2.28 mmHg
- Systolic blood pressure, Difference (comparison with placebo) [2, 5]: −1.96 mmHg
- Diastolic blood pressure, LS mean change [2, 6]: 0.60 (−1.45, 2.65) mmHg
- Systolic blood pressure, LS mean change [2, 6]: −0.27 (−2.64, 2.11) mmHg
- Diastolic blood pressure, Day 14 mean [2, 7]: 73.72 (70.26, 77.18) mmHg
- Systolic blood pressure, Day 14 mean [2, 7]: 118.28 (113.78, 122.77) mmHg
- QT interval prolongation [3]: no evidence of QT interval prolongation
- tolerability [3]: well tolerated
